Calls of active or inactive are those of the source. The calls are words filed in the database; no cut-off is given here.
Experiments:
D(1A) dopamine receptor [1] = molecular target: T1, D(1A) dopamine receptor (Homo sapiens, UniProt P21728); experiment: (§1) Agonist activity at recombinant C-terminal RLuc8-fused human D1 receptor expressed in HEK29T cells co-expressing N-terminal Venus-tagged beta-arrestin2 assessed as increase in beta-arrestin2 recruitment at 10^-4M measured after 15 mins in presence of coelenterazine H by BRET assay; format: cell-based
T1 sequence (P21728 whole entry, the tested form may be a part): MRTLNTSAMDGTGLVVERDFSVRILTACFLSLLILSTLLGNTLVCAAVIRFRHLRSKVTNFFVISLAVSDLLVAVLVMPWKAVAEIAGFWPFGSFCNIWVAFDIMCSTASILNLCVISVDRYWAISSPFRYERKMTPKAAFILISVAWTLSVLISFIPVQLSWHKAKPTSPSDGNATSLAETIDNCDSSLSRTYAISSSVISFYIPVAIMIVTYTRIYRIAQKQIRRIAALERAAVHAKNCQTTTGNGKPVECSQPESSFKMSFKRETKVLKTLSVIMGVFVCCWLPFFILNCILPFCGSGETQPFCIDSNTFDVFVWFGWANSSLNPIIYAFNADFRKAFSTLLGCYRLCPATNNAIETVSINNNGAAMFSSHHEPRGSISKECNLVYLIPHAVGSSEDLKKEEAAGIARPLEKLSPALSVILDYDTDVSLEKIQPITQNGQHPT

D(1A) dopamine receptor [2] = molecular target: T1, D(1A) dopamine receptor; experiment: as §1, with “assay relative to dopamine” for “assay”; format: cell-based
D(1A) dopamine receptor [3] = molecular target: T1, D(1A) dopamine receptor; experiment: Agonist activity at recombinant human D1 receptor expressed in HEK29T cells assessed as induction of stimulatory G-protein-mediated cAMP accumulation measured after 15 mins by Glosensor-based FLIPR assay relative to dopamine; format: functional, cell-based
In short: (§2)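 GloSensor-22F cAMP biosensor in HEK293T cells co-expressing human D1, seeded in DMEM + 1% dialyzed FBS; next day GloSensor reagent equilibrated ≥15 min at room temperature in HBSS/20 mM HEPES pH 7.4, then drug added in HBSS/HEPES/0.1% BSA/0.01% ascorbic acid. Luminescence read after 15 min; normalized to dopamine maximum (100%); sigmoidal fit; maximum tested 10⁻⁴ M; ≥3 experiments in triplicate.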

D(1A) dopamine receptor [4] = molecular target: T1, D(1A) dopamine receptor; experiment: Agonist activity at recombinant human D1 receptor expressed in HEK29T cells assessed as induction of stimulatory G-protein-mediated cAMP accumulation measured after 15 mins by Glosensor-based FLIPR assay; format: functional, cell-based; in short: as §2
D(1A) dopamine receptor [5] = molecular target: T1, D(1A) dopamine receptor; experiment: Agonist activity at recombinant C-terminal RLuc8-fused human D1 receptor expressed in HEK29T cells co-expressing N-terminal Venus-tagged beta-arrestin2 assessed as increase in beta-arrestin2 recruitment measured after 15 mins in presence of coelenterazine H by BRET assay relative to dopamine; format: cell-based
D(1A) dopamine receptor [6] = molecular target: T1, D(1A) dopamine receptor; experiment: Agonist activity at recombinant C-terminal RLuc8-fused human D1 receptor expressed in HEK29T cells co-expressing N-terminal Venus-tagged beta-arrestin2 assessed as increase in beta-arrestin2 recruitment measured after 15 mins in presence of coelenterazine H by BRET assay; format: cell-based; details: read-out: EC50
D(1A) dopamine receptor [7] = molecular target: T1, D(1A) dopamine receptor; experiment: Bias factor, transduction co-efficient for agonist activity at recombinant human D1 receptor expressed in HEK29T cells assessed as induction of stimulatory G-protein-mediated cAMP accumulation to agonist activity at recombinant C-terminal RLuc8-fused human D1 receptor expressed in HEK29T cells co-expressing N-terminal Venus-tagged beta-arrestin2 assessed as increase in beta-arrestin2 recruitment; format: functional, cell-based
In short: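 Dopamine as full-agonist reference; transduction coefficients log(τ/KA) for Gs-cAMP (GloSensor) and β-arrestin2 (BRET) computed relative to dopamine and averaged across experiments; bias factor derived by Kenakin method from the difference between Gs and β-arrestin2 coefficients.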

D(1A) dopamine receptor [8] = molecular target: T1, D(1A) dopamine receptor; experiment: Agonist activity at recombinant human D1 receptor expressed in HEK29T cells assessed as induction of stimulatory G-protein-mediated cAMP accumulation at 10'4M measured after 15 mins by Glosensor-based FLIPR assay; format: functional, cell-based; in short: as §2
D(1A) dopamine receptor [9] = molecular target: T1, D(1A) dopamine receptor; experiment: Agonist activity at recombinant human D1 receptor expressed in HEK29T cells assessed as induction of stimulatory G-protein-mediated cAMP accumulation at 10'4M measured after 15 mins by Glosensor-based FLIPR assay relative to dopamine; format: functional, cell-based; in short: as §2
[10] = Cmax in Swiss albino mouse brain at 50 mg/kg, ip measured up to 4 hrs by LC-MC/MS analysis; format: ADME, organism-based; set-up: dose 50 mg/kg, route intraperitoneal
In short: (§3)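 Male Swiss Albino mice (nine), 50 mg/kg i.p. in 5% NMP/5% Solutol HS-15/90% saline; plasma and brain taken from three mice per time point at 0.5, 1.5 and 4 h; brain homogenized 2:1 in ice-cold PBS pH 7.4; LC-MS/MS quantitation (LLOQ 1.01 ng/mL plasma, 3.03 ng/g brain); noncompartmental analysis.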

[11] = Ratio of drug level in brain to plasma in Swiss albino mouse at 50 mg/kg, ip measured up to 4 hrs by LC-MC/MS analysis; format: ADME, organism-based; in short: as §3
[12] = Toxicity in Swiss albino mouse at 50 mg/kg, ip measured up to 4 hrs; format: organism-based; details: in vivo
[13] = Cmax in Swiss albino mouse plasma at 50 mg/kg, ip measured up to 4 hrs by LC-MC/MS analysis; format: ADME, organism-based; set-up: dose 50 mg/kg, route intraperitoneal; in short: as §3

SMILES | Activity (D(1A) dopamine receptor [1]) | Emax (D(1A) dopamine receptor [2]) | Emax (D(1A) dopamine receptor [3]) [%] | EC50 (D(1A) dopamine receptor [4]) [µM] | EC50 (D(1A) dopamine receptor [6]) [µM] | further results
FC(F)(F)c1cc(Oc2nccn3cccc23)ccc1-c1cccc2nccn12 | inactive | inactive | 78 | 0.0078 | – | –
Cc1cc(Oc2nccc3occc23)ccc1-c1cccc2nccn12 | – | – | 95 | 0.0027 | 0.18 | Emax (D(1A) dopamine receptor [5]): 63%; fold change (FC) (D(1A) dopamine receptor [7]): 1.3
Cc1cc(Nc2nccc3occc23)ccc1-c1c(C)ncc2nccn12 | – | – | 98 | 0.016 | > 10 | –
Oc1cc2c(cc1O)[C@H]1c3ccccc3CN[C@@H]1CC2 (racemic) | – | – | – | – | – | fold change (FC) (D(1A) dopamine receptor [7]): 7.5
Cc1c(Oc2nccc3occc23)ccc(-c2cccc3nccn23)c1C | inactive | inactive | 30 | 0.11 | – | –
Cc1cc(Oc2nccc3occc23)ccc1-c1nc(N)cnc1C | – | – | 91 | 0.022 | > 10 | –
Cc1ncc2nccn2c1-c1ccc(Oc2nccc3occc23)cc1N | – | – | 104 | 0.0013 | 0.21 | Emax (D(1A) dopamine receptor [5]): 81%; fold change (FC) (D(1A) dopamine receptor [7]): 2.7
FC(F)(F)c1cc(Oc2nccc3ccccc23)ccc1-c1cccc2nccn12 | inactive | inactive | 61 | 0.067 | – | –
FC(F)(F)c1cc(Oc2nccc3occ(C4CC4)c23)ccc1-c1cccc2nccn12 | inactive | inactive | 83 | 0.77 | – | –
Cc1cc(Oc2nccc3ccsc23)ccc1-c1c(C)ncc2nccn12 | – | – | 100 | 0.00023 | 0.022 | Emax (D(1A) dopamine receptor [5]): 63%; fold change (FC) (D(1A) dopamine receptor [7]): 1.9
Cc1cc(N(C)c2nccc3occc23)ccc1-c1c(C)ncc2nccn12 | inactive | inactive | 79 | 0.088 | – | –
FC(F)(F)c1cc(Oc2cc(N3CCCCC3)ccn2)ccc1-c1cccc2nccn12 | – | – | – | – | > 10 | Activity (D(1A) dopamine receptor [8]): inactive; Emax (D(1A) dopamine receptor [9]): inactive
Cc1cc(Oc2nccc3[nH]ncc23)ccc1-c1c(C)ncc2nccn12 | – | – | 104 | 0.0018 | > 10 | –
Cc1cc(Oc2nccc3occ(C4CC4)c23)ccc1-c1c(C)ncc2nccn12 | inactive | inactive | 67 | 0.062 | – | –
Cc1cc(N(c2nccc3occc23)C(C)C)ccc1-c1c(C)ncc2nccn12 | inactive | inactive | 67 | 0.1 | – | –
Cc1ncc2nccn2c1-c1cc(F)c(Oc2nccc3occc23)c(F)c1 | inactive | inactive | 66 | 0.14 | – | –
Cc1cc(Oc2nccc(O)c2C)ccc1-c1c(C)ncc2nccn12 | inactive | inactive | 34 | 0.16 | – | –
Cc1cc(Oc2nccc3occc23)ccc1-c1ccc(C#N)cn1 | inactive | inactive | – | > 10 | – | –
Cc1cc(-c2c(C)ncc3nccn23)ccc1Oc1nccc2occc12 | inactive | inactive | 62 | 0.61 | – | –
Cc1cc(Oc2cc(N3CCCCC3)ccn2)ccc1-c1c(C)ncc2nccn12 | inactive | inactive | 26 | 0.64 | – | –
Nc1cc(Oc2nccc3occc23)ccc1-c1cccc2nccn12 | – | – | 91 | 0.01 | 0.79 | Emax (D(1A) dopamine receptor [5]): 54%; Cmax [10]: 100 µM; BPR [11]: 1.2 to 1.6; Activity [12]: Non-Toxic; fold change (FC) (D(1A) dopamine receptor [7]): 1.7; Cmax [13]: 100 µM
Cc1ncc2nccn2c1-c1ccc(Oc2nccc3occc23)c(C(F)(F)F)c1 | inactive | inactive | – | – | – | Activity (D(1A) dopamine receptor [8]): inactive; Emax (D(1A) dopamine receptor [9]): inactive
Cc1cc(Oc2nccc3occc23)ccc1-c1c(C)cnnc1C | inactive | inactive | 61 | 0.0012 | – | –

SMILES | Activity (D(1A) dopamine receptor [1]) | Emax (D(1A) dopamine receptor [2]) | Emax (D(1A) dopamine receptor [3]) [%] | EC50 (D(1A) dopamine receptor [4]) [µM] | EC50 (D(1A) dopamine receptor [6]) [µM] | further results
Cc1cc(Oc2nccn3ccnc23)ccc1-c1c(C)ncc2nccn12 | inactive | inactive | 85 | 0.26 | – | –
Fc1cc(-c2cccc3nccn23)cc(F)c1Oc1nccc2occc12 | – | – | 57 | 0.19 | > 10 | –
Cc1cc(Oc2nccc3ccccc23)ccc1-c1c(C)ncc2nccn12 | – | – | 82 | 0.015 | > 10 | –
FC(F)(F)c1cc(Oc2ccccn2)ccc1-c1cccc2nccn12 | inactive | inactive | 65 | 0.27 | – | –
Cc1cc(-c2cccc3nccn23)ccc1Oc1nccc2occc12 | inactive | inactive | 29 | 0.53 | – | –
Cc1cc(N(c2nccc3occc23)C2CCCC2)ccc1-c1c(C)ncc2nccn12 | – | – | 68 | 1.1 | > 10 | –
COC(=O)c1cccn2c(-c3ccc(Oc4nccc5occc45)cc3C)cnc12 | inactive | inactive | 44 | 1 | – | –
Cc1cc(Oc2nccc3occc23)ccc1-c1c(C)nc2cnccn12 | – | – | 63 | 0.0058 | 2.6 | Emax (D(1A) dopamine receptor [5]): 89%; fold change (FC) (D(1A) dopamine receptor [7]): 4.1
Cc1cc(Oc2cccc3occc23)ccc1-c1c(C)ncc2nccn12 | inactive | inactive | 69 | 0.079 | – | –
Cc1cc(Oc2ccccn2)ccc1-c1c(C)ncc2nccn12 | – | – | 83 | 0.12 | > 10 | –
CCN(c1ccc(-c2c(C)ncc3nccn23)c(C)c1)c1nccc2occc12 | inactive | inactive | 80 | 0.036 | – | –
COc1ccc(-c2ccc(Oc3nccc4occc34)cc2C)c(C)n1 | – | – | 80 | 0.077 | > 10 | –
Cc1cc(Oc2nccc3occc23)cc(C)c1-c1cccc2nccn12 | inactive | inactive | – | – | – | Activity (D(1A) dopamine receptor [8]): inactive; Emax (D(1A) dopamine receptor [9]): inactive
FC(F)(F)c1cc(Oc2nccn3ccnc23)ccc1-c1cccc2nccn12 | inactive | inactive | 54 | 0.18 | – | –
CCOc1ncnc(C)c1-c1ccc(Oc2nccc3occc23)cc1C | – | – | 67 | 0.012 | > 10 | –
Cc1cc(N(CC2CC2)c2nccc3occc23)ccc1-c1c(C)ncc2nccn12 | inactive | inactive | 78 | 0.32 | – | –
Cc1ncc2nccn2c1-c1ccc(Oc2nccc3occc23)c(C)c1C | inactive | inactive | 54 | 0.055 | – | –
Cc1cc(Oc2nccc3occc23)ccc1-c1cc(N)cnc1C | – | – | 67 | 0.013 | 1.1 | Emax (D(1A) dopamine receptor [5]): 64%; fold change (FC) (D(1A) dopamine receptor [7]): 1.2
FC(F)(F)c1cc(-c2cccc3nccn23)ccc1Oc1nccc2occc12 | inactive | inactive | – | – | – | Activity (D(1A) dopamine receptor [8]): inactive; Emax (D(1A) dopamine receptor [9]): inactive
Cc1cc(Oc2nccc3occc23)ccc1-c1cncc(C(N)=O)c1 | inactive | inactive | 59 | 1.3 | – | –
Cc1cc(Oc2nccn3cccc23)ccc1-c1c(C)ncc2nccn12 | – | – | 83 | – | – | Emax (D(1A) dopamine receptor [5]): 59%; fold change (FC) (D(1A) dopamine receptor [7]): 15
Cc1cc(Oc2ncccc2Br)ccc1-c1c(C)ncc2nccn12 | inactive | inactive | – | > 10 | – | –

Reference: ChEMBL document CHEMBL4390674, “Defining Structure-Functional Selectivity Relationships (SFSR) for a Class of Non-Catechol Dopamine D1 Receptor Agonists” (J Med Chem, 2019)
